# Compound activity as filed in PubChem BioAssay.
# TLR4 MyD88 comp – inhibitors of TLR4-MyD88 association in cells, primary screen, cell-based, HeLa CL3-4, BLA complementation, FRET ratio; Toll-like receptor 4 (Homo sapiens) + Myeloid differentiation primary response protein …; HeLa CL3-4 TLR4/MyD88 BLA complementation; inhibition, % at 8.4 µM; 200,000 tested, 0.18% active; in the data active means inhibition above about 25%;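 further: 0% = vehicle and 100% = reference inhibitor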
# NTR1 agonist – agonists of human NTR1, primary screen, imaging, U2OS cells, beta-arrestin-GFP, high content | Neurotensin receptor type 1 (Homo sapiens), P30989 | NTR1-U2OS beta-arrestin-GFP spot imaging, agonist mode | activation, % at 20 µM | 330,000 tested, 0.17% active | AID 493036, 2011;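 active means activation at or above 40% of the spot to cytoplasm intensity ratio, with at least 20 cells analyzed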;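 further: 0% = DMSO without peptide and 100% = 100 nM NTR1 peptide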
# MC4R ag barr – MC4R agonists recruiting beta-arrestin, primary screen, cell-based, luminescence, agonist arm of biased-ligand search; Melanocortin receptor 4 (Homo sapiens), P32245; U2OS MC4R beta-arrestin complementation; percent of melanotan II response, DMSO zero; activation, % at 8.9 µM; 360,000 tested, 0.98% active; AID 540308, 2011;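 active means activation above a per-plate cutoff, the mean activation of sample wells on that plate plus 3 SD, cut at about 8% in these data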
# MC4R antag cAMP – MC4R antagonists of cAMP signaling, primary screen, cell-based, TR-FRET, antagonist arm of biased-ligand search | inhibition, % at 6.5 µM | Melanocortin receptor 4 (Homo sapiens), P32245 | MC4R-expressing cells, MTII-stimulated cAMP, LANCE TR-FRET | 360,000 tested, 0.48% active;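 active means inhibition above its plate's cutoff, the mean of tested wells on that plate plus 3 SD, cut at about 29% in these data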;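 further: 0% = Melanotan II alone and 100% = Melanotan II plus saturating MCL0020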
#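 Assay system: U2OS-MC4R stable cell line; Also added: Melanotan II; Technique: Eu-cAMP/anti-cAMP TR-FRET, emission 671 nm; Times: 30-min compound, 1-h challenge, 1-h detection, room temperature.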
# NOD2-RIPK2 inh – NOD2-RIPK2 binding disruptors in cells, primary screen, fluorescence, CHO cells, BLA complementation; CCF4 ratio; inhibition, % at 4.98 µM; 360,000 tested, 0.38% active; AID 624267, 2012; in the data active means inhibition above about 21%;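 further: 0% = vehicle only and 100% = reference blocker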
# TLR9-MyD88 block – inhibitors of TLR9-MyD88 association in cells, primary screen, cell-based, CHO, BLA complementation, fluorescence | Toll-like receptor 9 (Homo sapiens) + Myeloid differentiation primary response protein … | CCF4 FRET ratio | inhibition, % at 4.98 µM | 340,000 tested, 0.21% active;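 active means inhibition above the mean over all tested compounds plus 3 SD, cut at about 21% in these data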;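 further: 0% = DMSO only wells and 100% = clavulanate BLA inhibitor control wells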
# An asterisk follows results filed as active; nt = not tested or not shown. In the library only some 1.9% were active in any assay of this set; here they are far more common.
SMILES,TLR4 MyD88 comp,NTR1 agonist,MC4R ag barr,MC4R antag cAMP,NOD2-RIPK2 inh,TLR9-MyD88 block
Cn1c(=O)[nH]c(=O)c2c1nc(N1CCOCC1)n2CCc1ccccc1,-2.5,1.7,3.3,2.5,2.2,2.1
O=C(/C=C\c1cn(-c2ccccc2)nc1-c1ccc2c(c1)OCCO2)N1CCOCC1,-2.6,2.8,8.5*,6.9,-8.6,-1.4
COc1ccc(NC(=O)CSc2ccc(-c3cccnc3)nn2)c(OC)c1,nt,0.3,0.2,1.1,-1.9,-0.1
Cc1ccccc1OCC(=O)Nc1ccc2c(c1)Cc1ccccc1-2,-6.7,5.9,28.3*,6.9,-2.4,-9.0
O=C(Nc1ccc2c(c1)CCC2)c1cnn2c1NC(c1ccco1)CC2C(F)(F)F (stereo not drawn),11.5,-1.1,16.8*,12.3,-1.4,-2.1
CCOc1ccc(C(=O)NC(=S)Nc2ccc(N3CCCCC3)cc2)cc1[N+](=O)[O-],7.8,1.5,47.2*,0.3,-4.1,5.9
O=C(OCC12CC3CC(CC(C3)C1)C2)c1ccc(NCc2cc(O)ccc2O)cc1,nt,nt,10.7*,0.6,10.2,-1.6
CCOc1ccc(NC(=O)COc2nsnc2N2CCCCC2)cc1,2.7,13.5,9.0*,-2.1,-6.2,-1.5
COC(=O)C1OC1c1cc([N+](=O)[O-])ccc1OC (stereo not drawn),nt,nt,2.3,0.0,-5.3,-6.1
Cc1ccc(SC/C(O)=C(\C#N)c2nc3ccccc3n2C)cc1,12.8,5.3,8.3*,6.7,-1.3,-4.8
Cc1ccc(CSCCC(=O)NCCc2ccc(Cl)cc2)cc1,-14.5,-2.0,8.6*,7.7,6.9,-4.5
COc1ccccc1NC(=O)NCc1nc(-c2ccc(C(F)(F)F)cc2)no1,nt,5.4,8.5*,9.7,-2.0,nt
Cc1ccc2nc(Cl)c3cc(C(=O)N(CCN(C)C)Cc4ccco4)sc3c2c1,-8.3,3.7,1.9,-1.0,-2.5,-36.4
CCOC1=C2[C@@H](CN(S(=O)(=O)c3ccc(C)cc3)[C@H]2c2ccccc2Cl)[C@H]2C(=O)N(Cc3ccccc3)C(=O)[C@H]2C1,nt,nt,nt,nt,-5.1,nt
Cc1ccc2nc(NC(=O)C3CCCN(S(=O)(=O)c4cccc5nonc45)C3)sc2c1 (stereo not drawn),nt,-2.5,nt,nt,nt,nt
CC(=O)Nc1ccc(-c2ccnc3c2CC(C)(C(=O)NCCc2ccccc2)O3)cc1 (stereo not drawn),nt,nt,-0.2,10.6,-6.4,nt
COc1ccc(-c2ccc(-c3nnn(CC(=O)N4CCOCC4)n3)cc2)cc1,4.0,0.3,1.6,0.0,0.8,3.5
N#C/C(=C/c1ccc(N2CCCCCC2)o1)c1ccc(F)cc1,2.1,4.2,-2.5,18.1,39.1*,23.7*
COc1cccc(C2C=C(c3ccc(OC)cc3OC)Nc3nnnn32)c1 (stereo not drawn),8.1,-0.3,-0.7,1.6,30.8*,46.1*
CCc1ccc(C2=NNC(=Nc3cccc(S(=O)(=O)N(C)C)c3)SC2)cc1,-0.4,0.2,-1.0,-3.0,-1.4,1.7
O=C1c2ccccc2C(=O)N1C1C=CC=CC=C1,nt,nt,-1.8,12.6,-5.6,2.4
CC(C)NC1(C#N)CCN(Cc2ccccc2)CC1,nt,nt,-0.7,0.6,-6.7,-8.6
CCCCCCCCCCCCCCCC[N+](C)(C)CCN(Cc1ccc(OC)cc1)c1ncccn1,nt,17.6,11.8*,42.9*,0.2,4.9
O=C1ON=C(c2ccccc2)/C1=C/c1ccc(-c2ccccc2[N+](=O)[O-])o1,16.0,nt,-1.4,31.7*,-2.5,17.2
C[C@@H]1COC(=O)[C@@H](CC(=O)OC(C)(C)C)C/C=C\C[C@H](CC(=O)NCCO)C(=O)N1,nt,-2.9,0.2,3.5,-10.8,-4.0
SMILES,TLR4 MyD88 comp,NTR1 agonist,MC4R ag barr,MC4R antag cAMP,NOD2-RIPK2 inh,TLR9-MyD88 block
Cc1ccc(S(=O)(=O)CC(CN2CCCCC2)N2CCCCC2)cc1 (stereo not drawn),0.2,nt,0.4,-2.9,0.2,-2.0
O=C(Nc1ccc(Br)cc1)N1CCCCCCC1,-4.3,4.2,-0.6,-0.7,-6.2,-14.7
O=C(Nc1ccc(S(=O)(=O)Nc2ccccc2)cc1)C1COc2ccccc2O1 (stereo not drawn),-19.8,7.0,1.6,-1.2,9.8,8.9
CC1(C(=O)NCC(F)(F)F)CCN1C(=O)C1(c2ccccc2)CC1 (stereo not drawn),nt,nt,-2.2,2.1,2.9,nt
Cc1ccc(S(=O)(=O)C[C@@H]2OC[C@H](Cc3ccccc3)N2S(=O)(=O)c2ccc(C)cc2)cc1,nt,nt,nt,nt,5.9,nt
Cc1cccc(OCC(=O)NCC(=O)N/N=C/c2cc(Br)cc(Br)c2O)c1,nt,52.3*,1.4,9.6,-1.5,12.6
Cc1ccc(-c2cc(C(=O)N/N=C/c3ccoc3)c3ccccc3n2)cc1,nt,4.2,1.7,12.9,0.7,1.4
Cc1ccccc1OCC(=O)NCCCNC(=O)c1ccco1,nt,-1.8,0.5,0.5,-13.5,-2.0
NS(=O)(=O)c1ccc(CCN=Cc2ccccc2O)cc1,-15.2,0.7,-0.3,18.5,-5.2,-2.9
CCCn1c(CCNc2nc(-c3cccc(Br)c3)cs2)nc2ccccc21,nt,nt,8.4*,9.1,4.3,-1.6
O=C(Nc1ccc2oc(-c3ccc4ccccc4c3)nc2c1)c1ccc2c(c1)OCCO2,-11.8,4.2,8.6*,17.6,-8.3,-4.9
Cc1nc(NC(=O)c2ccco2)sc1-c1csc(Nc2ccc(Cl)cc2Cl)n1,8.9,6.4,8.5*,27.1,3.5,0.1
O=C(N/N=C/c1ccco1)c1cc(Br)ccc1OCc1ccccc1,4.9,2.1,9.4*,2.8,-16.9,6.9
N#C/C(=C\c1c[nH]c2ccc(Br)cc12)c1ccccn1,nt,51.0*,3.5,13.1,5.1,-3.3
COc1c(C(=O)Nc2nnc(C3CC3)s2)csc1Cl,nt,-0.5,-1.4,9.8,-4.8,9.0
COc1cc(NC(=O)CN2CCC(Cc3ccccc3)CC2)c(C)cc1[N+](=O)[O-],-8.0,1.3,9.5*,3.2,-0.7,1.6
O=C1c2[nH]nc(-c3ccccc3O)c2C(c2ccccc2)N1Cc1ccco1 (stereo not drawn),6.2,2.1,9.2*,-4.9,6.2,-6.2
Cc1ccc(CNc2oc(COc3ccccc3Cl)nc2C#N)cc1,-2.8,4.4,9.5*,3.4,6.9,16.9
O=C(NCC(O)CO)c1csc(Nc2cccc3ccccc23)n1 (stereo not drawn),nt,0.4,0.2,-4.4,2.4,-4.3
O=C(Cc1coc2ccc3ccccc3c12)NC1CCCc2ccccc21 (stereo not drawn),-5.3,3.5,9.1*,5.0,-10.4,-10.5
